Test results published in ChEMBL document CHEMBL1140092, “New chimeric antimalarials with 4-aminoquinoline moiety linked to a tetraoxane skeleton” (J Med Chem, 2008).
Calls of active or inactive are those of the source.

Legend:
[1] = system: Plasmodium falciparum; assay: Antimalarial activity against chloroquine-sensitive Plasmodium falciparum D6; assay type: functional, organism-based
Outline: (§1)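 In vitro blood-stage assay with P. falciparum clones: D6 (Sierra I/UNC isolate), W2 (Indochina I isolate) and TM91C235 (Southeast Asian isolate). Activity was expressed as IC90.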

[2] = system: Plasmodium falciparum; assay: Antimalarial activity against chloroquine-resistant, mefloquine-susceptible Plasmodium falciparum W2; assay type: functional, organism-based; outline: as §1
[3] = system: Plasmodium falciparum; assay: Antimalarial activity against multidrug-resistant Plasmodium falciparum TM91C235; assay type: functional, organism-based; outline: as §1
[4] = system: Plasmodium berghei; assay: Antimalarial activity against Plasmodium berghei KBG173 infected ICR mice (Mus musculus) at 320 mg/kg/day peroral dose from day 3 post infection at day 31 by modified Thompson test; assay type: functional, organism-based
Outline: (§2)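 Modified Thompson test in groups of five ICR mice. Mice were inoculated ip with P. berghei KBG 173-infected erythrocytes on day 0. Compound was suspended in 0.5% hydroxyethylcellulose-0.1% Tween 80 and given orally once daily on days 3-5. Blood smears were read on days 6-31. Cure was defined as alive on day 31 with no parasites in a blood film. Necropsy followed.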

[5] = system: Plasmodium berghei; assay: Antimalarial activity against Plasmodium berghei KBG173 infected ICR mice (Mus musculus) at 20 mg/kg/day peroral dose from day 3 post infection at day 31 by modified Thompson test; assay type: functional, organism-based; outline: as §2
[6] = system: Plasmodium berghei; assay: Antimalarial activity against Plasmodium berghei KBG173 infected ICR mice (Mus musculus) at 320 mg/kg/day peroral dose from days 3 to 5 post infection; assay type: functional; settings: route oral; outline: as §2
[7] = system: Plasmodium berghei; assay: Antimalarial activity against Plasmodium berghei KBG173 infected ICR mice (Mus musculus) assessed at 80 mg/kg/day peroral dose from days 3 to 5 post infection; assay type: functional; settings: route oral; outline: as §2
[8] = system: Plasmodium berghei; assay: Antimalarial activity against Plasmodium berghei KBG173 infected ICR mice (Mus musculus) assessed at 20 mg/kg/day peroral dose from days 3 to 5 post infection; assay type: functional; settings: route oral; outline: as §2
[9] = system: Mus musculus; assay: Toxicity in Plasmodium berghei KBG173-infected ICR mice (Mus musculus) at 960 mg/kg, perorally for 3 days; assay type: organism-based; design: dose 960 mg/kg, route oral; settings: in vivo, po, 72 h
Outline: (§3)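 Orally dosed, P. berghei KBG 173-infected ICR mice in groups of five received compound suspended in 0.5% hydroxyethylcellulose-0.1% Tween 80 once daily for three consecutive days. Doses went up to 960 mg/kg. Toxicity was judged by survival and by gross lesions at necropsy.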

[10] = system: Mycobacterium tuberculosis; assay: Antitubercular activity against Mycobacterium tuberculosis H37Rv at 6.26 ug/ml by alamar blue assay; assay type: functional
Outline: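 Screened against M. tuberculosis H37Rv at TAACF by Alamar blue assay at a cutoff of 6.26 µg/mL. Active was defined as >90% inhibition.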

[11] = system: Mycobacterium tuberculosis; assay: Antitubercular activity against Mycobacterium tuberculosis H37Rv by microplate alamar blue assay; assay type: functional
Outline: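 M. tuberculosis H37Rv was tested at TAACF by microplate Alamar blue assay (MABA). Inhibitory activity was reported as IC90.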

[12] = Toxicity in Plasmodium berghei KBG173-infected perorally dosed ICR mice (Mus musculus) assessed as maximum tolerated dose; assay type: organism-based; settings: in vivo, po; outline: as §3
[13] = Metabolic stability in human liver microsomes assessed as half life; assay type: ADME, Microsome
[14] = Metabolic stability in mouse liver microsomes assessed as half life; assay type: ADME, Microsome

Structure (SMILES): Clc1ccc2c(NCCNCC3CCC4(CC3)OOC3(CCCCC3)OO4)ccnc2c1
- IC50 [1]: 9.05 nM
- IC90 [1]: 18.2 nM
- IC50 [2]: 5.76 nM
- IC90 [2]: 12.4 nM
- IC50 [3]: 9.9 nM
- IC90 [3]: 18.3 nM
- Activity [4]: Active
- Activity [5]: inactive
- Survival [6]: >31 days
- Survival [7]: 26.4 days
- Survival [8]: 15.8 days
- Activity [9]: Non-toxic
- inhibition at 6.26 µg/mL [10]: > 90%
- IC90 [11]: < 430 nM
- MTD [12]: > 960 mg/kg

Structure (SMILES): OC(c1cc(C(F)(F)F)nc2c(C(F)(F)F)cccc12)C1CCCCN1 (configuration not stated) [MEFLOQUINE]
- IC50 [1]: 19 nM
- IC90 [1]: 44.8 nM
- IC50 [2]: 5.35 nM
- IC90 [2]: 18.6 nM
- IC50 [3]: 47.5 nM
- IC90 [3]: 153 nM

Structure (SMILES): CC(=O)O[C@H]1C[C@H]2[C@@H]([C@H](OC(C)=O)C[C@@H]3CC4(CC[C@@]32C)OOC2(CCCCC2)OO4)[C@@H]2CC[C@H]([C@H](C)CCCNCCNc3ccnc4cc(Cl)ccc34)[C@@]12C
- IC50 [1]: 33.5 nM
- IC90 [1]: 103 nM
- IC50 [2]: 22.9 nM
- IC90 [2]: 30.3 nM
- IC50 [3]: 30.2 nM
- IC90 [3]: 160 nM
- inhibition at 6.26 µg/mL [10]: > 90%
- IC90 [11]: 330 nM

Structure (SMILES): CC(=O)O[C@H]1C[C@H]2[C@@H]([C@H](OC(C)=O)C[C@@H]3CC4(CC[C@@]32C)OOC2(CCCCC2)OO4)[C@@H]2CC[C@H]([C@H](C)CCC(=O)NCCNc3ccnc4cc(Cl)ccc34)[C@@]12C
- IC50 [1]: 6.53 nM
- IC90 [1]: 10.6 nM
- IC50 [2]: 4.47 nM
- IC90 [2]: 10.7 nM
- IC50 [3]: 8.54 nM
- IC90 [3]: 17.2 nM
- inhibition at 6.26 µg/mL [10]: > 90%
- IC90 [11]: 400 nM

Structure (SMILES): O=C(NCCNc1ccnc2cc(Cl)ccc12)C1CCC2(CC1)OOC1(CCCCC1)OO2
- IC50 [1]: 2.33 nM
- IC90 [1]: 3.75 nM
- IC50 [2]: 2 nM
- IC90 [2]: 2.26 nM
- IC50 [3]: 3.7 nM
- IC90 [3]: 7.38 nM
- Activity [4]: Active
- Activity [5]: inactive
- Survival [6]: >31 days
- Survival [7]: 26.2 days
- Survival [8]: 14.2 days
- Activity [9]: Non-toxic
- half-life [13]: > 1 h
- half-life [14]: > 1 h
- inhibition at 6.26 µg/mL [10]: > 90%
- MTD [12]: > 960 mg/kg

Structure (SMILES): CCN(CC)CCCC(C)Nc1ccnc2cc(Cl)ccc12 (configuration not stated) [CHLOROQUINE]
- IC90 [1]: 15.9 nM
- IC90 [2]: 640 nM
- IC90 [3]: 264 nM

Structure (SMILES): C[C@@H]1CC[C@H]2[C@@H](C)C(=O)O[C@@H]3O[C@@]4(C)CC[C@@H]1[C@]32OO4 [ARTEMISININ]
- IC50 [1]: 9 nM
- IC90 [1]: 12.8 nM
- IC50 [2]: 6.7 nM
- IC90 [2]: 11.5 nM
- IC50 [3]: 13 nM
- IC90 [3]: 17.4 nM
